Results on 31 compounds are retold here after ChEMBL document CHEMBL3763127, “Design, synthesis and biological evaluation of novel asperphenamate derivatives” (Eur J Med Chem, 2016).

Common to all, as to format: functional, cell-based
Experiment [1] can be described thus: Cytotoxicity against human Bel7402 cells after 3 days by MTT assay. The conditions noted are these: Bel-7402, 72 h. The method, boiled down: (§1)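 MCF-7, HeLa and BEL-7402 cells were grown in RPMI 1640 with 10% heat-inactivated FBS, 1 mM glutamine and penicillin/streptomycin at 37 °C under 5% CO2. They were exposed to compound for 3 days, then read by MTT at 570 nm. Viability was taken as treated/control absorbance, and IC50 was derived from it. Values are mean SD of three independent experiments.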

The next experiment concerns HeLa. As to the kind of experiment: Cytotoxicity against human HeLa cells after 3 days by MTT assay. The conditions noted are these: 72 h. The method, boiled down:
as §1

The test system of the next experiment is MCF7. Description: Cytotoxicity against human MCF7 cells after 3 days by MTT assay. The conditions noted are these: MCF7, 72 h. The essentials: as §1

pIC50: −log10 of the molar value.

In the case of `O=C(N[C@@H](COC(=O)[C@H](Cc1ccccc1)NC(=O)c1ccncc1)Cc1ccccc1)c1ccccc1` (single isomer, unassigned), the negative-log IC50 (pIC50) in experiment [1] was below 4.00; in the experiment on HeLa, below 4.00; in the experiment on MCF7, 4.19.

Consider `O=C(N[C@H](COC(=O)[C@@H](Cc1ccccc1)NC(=O)c1ccco1)Cc1ccccc1)c1ccccc1` (single isomer, unassigned), for which the pIC50 (in experiment [1]; in the experiment with HeLa; with MCF7) was below 4.00 in each case.

Take `O=C(N[C@H](COC(=O)[C@@H](Cc1ccccc1)NC(=O)c1cccs1)Cc1ccccc1)c1ccccc1`: the negative-log IC50 (pIC50) (in experiment [1]; with HeLa; with MCF7) was below 4.00 in each case.

In the case of `CS(=O)(=O)N[C@H](Cc1ccccc1)C(=O)OC[C@H](Cc1ccccc1)NC(=O)c1ccccc1`, the negative logarithm of the IC50 (pIC50) in experiment [1] is 4.43; in the experiment on HeLa it was 4.66; in the experiment with MCF7, 4.66.

In the case of `O=C(N[C@H](COC(=O)[C@@H](Cc1ccccc1)NC(=O)c1ccncc1)Cc1ccccc1)c1ccccc1` (single isomer, unassigned), the pIC50 in experiment [1] was 4.71; in the experiment with HeLa, 4.47; in the experiment on MCF7 it was 4.82.

As for `O=C(N[C@@H](COC(=O)[C@H](Cc1ccccc1)NC(=O)c1ccco1)Cc1ccccc1)c1ccccc1` (single isomer, unassigned), the pIC50 (in experiment [1]; in the experiment with HeLa; in the experiment on MCF7) was below 4.00 in each case.

As for `CS(=O)(=O)N[C@H](Cc1ccccc1)C(=O)OC[C@@H](Cc1ccccc1)NC(=O)c1ccccc1`, the negative logarithm of the IC50 (pIC50) in experiment [1] is 4.28; in the experiment on HeLa it was 4.19; in the experiment with MCF7 it was 4.22.

For the compound `O=C(N[C@H](COC(=O)[C@H](Cc1ccccc1)NC(=O)n1cncn1)Cc1ccccc1)c1ccccc1`, the pIC50 (in experiment [1]; with HeLa; in the experiment with MCF7) was below 4.00 in each case.

`Cc1ccc(S(=O)(=O)N[C@@H](Cc2ccccc2)C(=O)OC[C@@H](Cc2ccccc2)NC(=O)c2ccccc2)cc1`: the pIC50 in experiment [1] is 4.27; in the experiment with HeLa it was 4.38; with MCF7, 4.54.

With `O=C(N[C@@H](COC(=O)[C@H](Cc1ccccc1)NC(=O)n1cncn1)Cc1ccccc1)c1ccccc1` (single isomer, unassigned), the negative logarithm of the IC50 (pIC50) (in experiment [1]; with HeLa; in the experiment on MCF7) was below 4.00 each time.

`O=C(N[C@@H](COC(=O)[C@H](Cc1ccccc1)NC(=O)c1cccnc1)Cc1ccccc1)c1ccccc1` (single isomer, unassigned): the pIC50 (in experiment [1]; in the experiment with HeLa; with MCF7) was below 4.00 in each case.

For the compound `O=C(N[C@@H](COC(=O)[C@@H](Cc1ccccc1)NC(=O)n1ccnc1)Cc1ccccc1)c1ccccc1`, the results for the pIC50 (in experiment [1]; in the experiment with HeLa; in the experiment on MCF7) were 4.04, 4.10 and 4.06, respectively.

`O=C(N[C@@H](COC(=O)[C@@H](Cc1ccccc1)NC(=O)c1cccnc1)Cc1ccccc1)c1ccccc1`: the negative logarithm of the IC50 (pIC50) (in experiment [1]; with HeLa; in the experiment with MCF7) was below 4.00 throughout.

With `O=C(N[C@@H](COC(=O)[C@H](Cc1ccccc1)NC(=O)n1ccnc1)Cc1ccccc1)c1ccccc1` (single isomer, unassigned), the pIC50 (in experiment [1]; in the experiment with HeLa; in the experiment with MCF7) was below 4.00 in each case.

`CS(=O)(=O)N[C@@H](Cc1ccccc1)C(=O)OC[C@@H](Cc1ccccc1)NC(=O)c1ccccc1`: the negative-log IC50 (pIC50) (in experiment [1]; in the experiment with HeLa; in the experiment with MCF7) was below 4.00 each time.

For the compound `O=C(N[C@H](COC(=O)[C@@H](Cc1ccccc1)NC(=O)c1cccnc1)Cc1ccccc1)c1ccccc1` (single isomer, unassigned), the negative logarithm of the IC50 (pIC50) is 4.78 in experiment [1], 4.60 in the experiment with HeLa and 4.78 in the experiment on MCF7.

For the compound `O=C(N[C@H](COC(=O)[C@H](Cc1ccccc1)NC(=O)c1cccnc1)Cc1ccccc1)c1ccccc1`, the pIC50 (in experiment [1]; in the experiment with HeLa; in the experiment with MCF7) was below 4.00 throughout.

As for `O=C(N[C@@H](COC(=O)[C@H](Cc1ccccc1)NC(=O)c1cccs1)Cc1ccccc1)c1ccccc1`, the pIC50 (in experiment [1]; in the experiment on HeLa; in the experiment with MCF7) was below 4.00 throughout.

As for `O=C(N[C@H](COC(=O)[C@@H](Cc1ccccc1)NC(=O)n1ccnc1)Cc1ccccc1)c1ccccc1` (single isomer, unassigned), the pIC50 is 4.11 in experiment [1], 4.14 with HeLa and 4.18 in the experiment with MCF7.

On to `O=C(N[C@H](COC(=O)[C@H](Cc1ccccc1)NC(=O)c1ccncc1)Cc1ccccc1)c1ccccc1`, for which the negative logarithm of the IC50 (pIC50) (in experiment [1]; in the experiment with HeLa; in the experiment with MCF7) was below 4.00 throughout.

Consider `O=C(N[C@@H](COC(=O)[C@@H](Cc1ccccc1)NC(=O)c1ccncc1)Cc1ccccc1)c1ccccc1`, for which the values for the negative-log IC50 (pIC50) (in experiment [1]; with HeLa; in the experiment with MCF7) were 4.19, 4.05 and 4.27, respectively.

In the case of `O=C(N[C@H](COC(=O)[C@H](Cc1ccccc1)NC(=O)n1ccnc1)Cc1ccccc1)c1ccccc1`, the negative logarithm of the IC50 (pIC50) (in experiment [1]; with HeLa; with MCF7) was below 4.00 each time.

Consider `O=C(N[C@H](COC(=O)[C@H](Cc1ccccc1)NC(=O)c1cccs1)Cc1ccccc1)c1ccccc1`, for which the pIC50 (in experiment [1]; in the experiment on HeLa; in the experiment on MCF7) was below 4.00 throughout.

As for `O=C(N[C@@H](COC(=O)[C@@H](Cc1ccccc1)NC(=O)c1ccco1)Cc1ccccc1)c1ccccc1`, the negative logarithm of the IC50 (pIC50) (in experiment [1]; in the experiment with HeLa; in the experiment with MCF7) was below 4.00 throughout.

For `O=C(N[C@H](COC(=O)[C@@H](Cc1ccccc1)NC(=O)n1cncn1)Cc1ccccc1)c1ccccc1` (single isomer, unassigned), the pIC50 in experiment [1] is 4.09; in the experiment on HeLa it was 4.10; in the experiment with MCF7, 4.17.

As to `Cc1ccc(S(=O)(=O)N[C@@H](Cc2ccccc2)C(=O)OC[C@H](Cc2ccccc2)NC(=O)c2ccccc2)cc1`, the negative-log IC50 (pIC50) was 4.30 in experiment [1], 4.42 with HeLa and 4.21 with MCF7.

As for `CS(=O)(=O)N[C@@H](Cc1ccccc1)C(=O)OC[C@H](Cc1ccccc1)NC(=O)c1ccccc1`, the pIC50 in experiment [1] was 4.15; in the experiment on HeLa it was 4.03; in the experiment with MCF7 it was 4.12.

In the case of `O=C(N[C@H](COC(=O)[C@H](Cc1ccccc1)NC(=O)c1ccco1)Cc1ccccc1)c1ccccc1`, the negative-log IC50 (pIC50) (in experiment [1]; with HeLa; with MCF7) was below 4.00 in each case.

Consider `O=C(N[C@@H](COC(=O)[C@@H](Cc1ccccc1)NC(=O)n1cncn1)Cc1ccccc1)c1ccccc1`, for which the pIC50 was 4.02 in experiment [1], 4.04 in the experiment on HeLa and 4.05 in the experiment on MCF7.

Turning to `Cc1ccc(S(=O)(=O)N[C@H](Cc2ccccc2)C(=O)OC[C@@H](Cc2ccccc2)NC(=O)c2ccccc2)cc1`, the figures for the pIC50 (in experiment [1]; in the experiment with HeLa; with MCF7) were 4.65, 4.50 and 4.43, respectively.

Regarding `O=C(N[C@@H](COC(=O)[C@@H](Cc1ccccc1)NC(=O)c1cccs1)Cc1ccccc1)c1ccccc1`, the negative logarithm of the IC50 (pIC50) (in experiment [1]; in the experiment on HeLa; in the experiment with MCF7) was below 4.00 each time.
